Reference: ChEMBL document CHEMBL4689842, “EUbOPEN Chemogenomics Library wave 1” (2021)

Key:
Format in all cases: toxicity, cell-based
[1] = tested on: Fibroblast; assay: Multiplex assay against human fibroblast
Procedure, shortened: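 On a CQ1 microscope at 37°C and 5% CO2, live cells were imaged after compound addition. They had been stained at seeding with Hoechst33342, BioTracker Green Microtubule Cytoskeleton Dye, MitoTracker Red and Annexin V Alexa Fluor 680. CellPathfinder machine-learning gating assigned cells to Hoechst high-intensity objects or normal cells, normal cells to healthy, pyknosed or fragmented nuclei, and pyknosed cells to mitotic or apoptotic. Tubulin, mitochondrial-mass and membrane-permeability phenotypes are per cents of healthy-nucleus cells.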

[2] = tested on: HEK-293T; assay: Incucyte cell viability with HEK293T; conditions: human, 10 µM, compound concentration 10 uM; further: filed as whole numbers so only -1 and 0 and 1 occur
[3] = tested on: U2OS; assay: Incucyte cell viability with U2OS; conditions: human, 10 µM, compound concentration 10 uM; further: filed as whole numbers so only -1 and 0 and 1 occur
[4] = 12 h, 1 µM, compound concentration 1 uM, replicate 1
[5] = 12 h, 1 µM, compound concentration 1 uM, replicate 2
[6] = 12 h, 10 µM, compound concentration 10 uM, replicate 1
[7] = 12 h, 10 µM, compound concentration 10 uM, replicate 2
[8] = 24 h, 1 µM, compound concentration 1 uM, replicate 1
[9] = 24 h, 1 µM, compound concentration 1 uM, replicate 2
[10] = 24 h, 10 µM, compound concentration 10 uM, replicate 1
[11] = 24 h, 10 µM, compound concentration 10 uM, replicate 2
[12] = 48 h, 1 µM, compound concentration 1 uM, replicate 1
[13] = 48 h, 1 µM, compound concentration 1 uM, replicate 2
[14] = 48 h, 10 µM, compound concentration 10 uM, replicate 1
[15] = 48 h, 10 µM, compound concentration 10 uM, replicate 2
[16] = 0 h, replicate number 1, timepoint 0 hours
[17] = 6 h, replicate number 1, timepoint 6 hours
[18] = 12 h, replicate number 1, timepoint 12 hours
[19] = 18 h, replicate number 1, timepoint 18 hours
[20] = 24 h, replicate number 1, timepoint 24 hours

## CC(/C=C1\SC(=S)N(CCCC(=O)Nc2ccc(C(=O)O)c(O)c2)C1=O)=C\c1ccccc1
[1]; [4]
  Population Apoptotic (%): 59%
  Population Fragmented Nuclei (%): 22%
  Population Healthy Nuclei (%): 47%
  Population Hoechst High Intensity Objects (%): 11%
  Population Membrane Permeable-Phenotype (%): 31%
  Population Mitochondria Different-Phenotype (%): 4%
  Population Mitotic Cells (%): 40%
  Population Normal (%): 88%
  Population Pyknosed Nuclei (%): 29%
  Population Tubulin-Different-Phenotype (%): 38%
  Total Cell Count: 167
[1]; [5]
  Population Apoptotic (%): 33%
  Population Fragmented Nuclei (%): 10%
  Population Healthy Nuclei (%): 81%
  Population Hoechst High Intensity Objects (%): 6%
  Population Membrane Permeable-Phenotype (%): 7%
  Population Mitochondria Different-Phenotype (%): 7%
  Population Mitotic Cells (%): 66%
  Population Normal (%): 93%
  Population Pyknosed Nuclei (%): 7%
  Population Tubulin-Different-Phenotype (%): 7%
  Total Cell Count: 65
[1]; [6]
  Population Apoptotic (%): 62%
  Population Fragmented Nuclei (%): 32%
  Population Healthy Nuclei (%): 48%
  Population Hoechst High Intensity Objects (%): 61%
  Population Membrane Permeable-Phenotype (%): 40%
  Population Mitochondria Different-Phenotype (%): 9%
  Population Mitotic Cells (%): 37%
  Population Normal (%): 38%
  Population Pyknosed Nuclei (%): 18%
  Population Tubulin-Different-Phenotype (%): 54%
  Total Cell Count: 331
[1]; [7]
  Population Apoptotic (%): 44%
  Population Fragmented Nuclei (%): 17%
  Population Healthy Nuclei (%): 72%
  Population Hoechst High Intensity Objects (%): 7%
  Population Membrane Permeable-Phenotype (%): 6%
  Population Mitochondria Different-Phenotype (%): 6%
  Population Mitotic Cells (%): 55%
  Population Normal (%): 92%
  Population Pyknosed Nuclei (%): 10%
  Population Tubulin-Different-Phenotype (%): 9%
  Total Cell Count: 88
[1]; [8]
  Population Apoptotic (%): 54%
  Population Fragmented Nuclei (%): 23%
  Population Healthy Nuclei (%): 50%
  Population Hoechst High Intensity Objects (%): 7%
  Population Membrane Permeable-Phenotype (%): 29%
  Population Mitochondria Different-Phenotype (%): 1%
  Population Mitotic Cells (%): 45%
  Population Normal (%): 92%
  Population Pyknosed Nuclei (%): 25%
  Population Tubulin-Different-Phenotype (%): 37%
  Total Cell Count: 155
[1]; [9]
  Population Fragmented Nuclei (%): 12%
  Population Healthy Nuclei (%): 76%
  Population Hoechst High Intensity Objects (%): 6%
  Population Membrane Permeable-Phenotype (%): 4%
  Population Mitochondria Different-Phenotype (%): 10%
  Population Normal (%): 93%
  Population Pyknosed Nuclei (%): 10%
  Population Tubulin-Different-Phenotype (%): 12%
  Total Cell Count: 64
[1]; [10]
  Population Apoptotic (%): 53%
  Population Fragmented Nuclei (%): 32%
  Population Healthy Nuclei (%): 45%
  Population Hoechst High Intensity Objects (%): 57%
  Population Membrane Permeable-Phenotype (%): 44%
  Population Mitochondria Different-Phenotype (%): 6%
  Population Mitotic Cells (%): 46%
  Population Normal (%): 42%
  Population Pyknosed Nuclei (%): 22%
  Population Tubulin-Different-Phenotype (%): 44%
  Total Cell Count: 326
[1]; [11]
  Population Apoptotic (%): 44%
  Population Fragmented Nuclei (%): 9%
  Population Healthy Nuclei (%): 83%
  Population Hoechst High Intensity Objects (%): 4%
  Population Membrane Permeable-Phenotype (%): 5%
  Population Mitochondria Different-Phenotype (%): 14%
  Population Mitotic Cells (%): 55%
  Population Normal (%): 95%
  Population Pyknosed Nuclei (%): 7%
  Population Tubulin-Different-Phenotype (%): 14%
  Total Cell Count: 115
[1]; [12]
  Population Apoptotic (%): 62%
  Population Fragmented Nuclei (%): 34%
  Population Healthy Nuclei (%): 52%
  Population Hoechst High Intensity Objects (%): 14%
  Population Membrane Permeable-Phenotype (%): 30%
  Population Mitochondria Different-Phenotype (%): 3%
  Population Mitotic Cells (%): 37%
  Population Normal (%): 85%
  Population Pyknosed Nuclei (%): 12%
  Population Tubulin-Different-Phenotype (%): 33%
  Total Cell Count: 146
[1]; [13]
  Population Apoptotic (%): 100%
  Population Fragmented Nuclei (%): 15%
  Population Healthy Nuclei (%): 81%
  Population Hoechst High Intensity Objects (%): 12%
  Population Membrane Permeable-Phenotype (%): 18%
  Population Mitochondria Different-Phenotype (%): 1%
  Population Mitotic Cells (%): 0%
  Population Normal (%): 87%
  Population Pyknosed Nuclei (%): 2%
  Population Tubulin-Different-Phenotype (%): 35%
  Total Cell Count: 127
[1]; [14]
  Population Apoptotic (%): 69%
  Population Fragmented Nuclei (%): 49%
  Population Healthy Nuclei (%): 40%
  Population Hoechst High Intensity Objects (%): 55%
  Population Membrane Permeable-Phenotype (%): 37%
  Population Mitochondria Different-Phenotype (%): 13%
  Population Mitotic Cells (%): 30%
  Population Normal (%): 44%
  Population Pyknosed Nuclei (%): 9%
  Population Tubulin-Different-Phenotype (%): 54%
  Total Cell Count: 297
[1]; [15]
  Population Apoptotic (%): 33%
  Population Fragmented Nuclei (%): 23%
  Population Healthy Nuclei (%): 72%
  Population Hoechst High Intensity Objects (%): 12%
  Population Membrane Permeable-Phenotype (%): 14%
  Population Mitochondria Different-Phenotype (%): 4%
  Population Mitotic Cells (%): 66%
  Population Normal (%): 87%
  Population Pyknosed Nuclei (%): 4%
  Population Tubulin-Different-Phenotype (%): 38%
  Total Cell Count: 74
[2]; [16]
  Growth Rate: 0
[2]; [17]
  Growth Rate: 1
[2]; [18]
  Growth Rate: 0
[2]; 12 h, replicate number 2, timepoint 12 hours
  Growth Rate: 1
[2]; [19]
  Growth Rate: 0
[2]; 18 h, replicate number 2, timepoint 18 hours
  Growth Rate: 1
[2]; [20]
  Growth Rate: 0
[2]; 24 h, replicate number 2, timepoint 24 hours
  Growth Rate: 1
[3]; [16]
  Growth Rate: 0
[3]; [17]
  Growth Rate: 0
[3]; [18]
  Growth Rate: 1
[3]; [19]
  Growth Rate: 1
[3]; [20]
  Growth Rate: 1
